Active and inactive are the calls of the source. The rule behind the calls is not given here.
How the values were obtained:
MCF7 = assay: Antiproliferative activity in human MCF7 cells incubated for 72 hrs by MTT assay; assay type: functional, cell-based; conditions: MCF7, 72 h
In short: (§1)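 Cells grown in RPMI 1640 with 10% FBS, penicillin/streptomycin; seeded at 2 × 10⁵ cells/mL, allowed to adhere 24 h, then exposed 72 h to compounds diluted in medium from DMSO stocks. MTT added after medium change, 3 h, formazan dissolved in DMSO, absorbance at 570 nm. Triplicate wells, at least 3 independent experiments; IC50 by non-linear regression.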

HEK-293T = assay: Antiproliferative activity in human HEK293T cells incubated for 72 hrs by MTT assay; assay type: cell-based; in short: as §1
[1] = Selectivity index, ratio of IC50 for antiproliferative activity in HEK293T cells to IC50 for antiproliferative activity in human MCF7 cells; assay type: toxicity, cell-based; conditions: HEK293T cells versus MCF7 cells, read-out: Ratio IC50
In short: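 Ratio of HEK 293T IC50 to MCF-7 IC50 from 72 h MTT assays.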

[2] = Potency index, ratio of IC50 for antiproliferative activity in human MDA-MB-231 cells to IC50 for antiproliferative activity in human MCF7 cells; assay type: functional
In short: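 Ratio of MDA-MB-231 IC50 to MCF-7 IC50 from 72 h MTT assays.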

MDA-MB-231 [3] = assay: Antiproliferative activity in human MDA-MB-231 cells incubated for 72 hrs by MTT assay; assay type: functional, cell-based; conditions: MDA-MB-231, 72 h; in short: as §1
HCT-116 [4] = assay: Antiproliferative activity in p53 (-/-) human HCT116 cells incubated for 72 hrs by MTS assay; assay type: functional, cell-based; conditions: HCT-116, 72 h
In short: (§2)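 HCT116 p53(+/+) or p53(−/−) seeded at 1 × 10⁵ cells/mL, adhered 24 h, then treated 72 h with compounds diluted from DMSO stocks. Viability by MTS (CellTiter96 AQueous) with absorbance at 490 nm. Duplicate wells, three independent experiments; IC50 by non-linear regression.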

[5] = Selectivity index, ratio of IC50 for antiproliferative activity in HEK293T cells to IC50 for antiproliferative activity in human p53 (-/-) human HCT116 cells; assay type: toxicity, cell-based; conditions: HEK293T cells versus p53 (-/-) HCT116 cells, read-out: Ratio IC50
[6] = […], ratio of IC50 for antiproliferative activity in HEK293T cells to IC50 for antiproliferative activity in human MDA-MB-231 cells; assay type: toxicity, cell-based; conditions: HEK293T cells versus MDA-MB-231 cells, read-out: Ratio IC50
In short: (§3)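 Ratio of HEK 293T IC50 to MDA-MB-231 IC50 from 72 h MTT assays.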

[7] = Potency index, ratio of IC50 for antiproliferative activity in human p53 (+/+) human HCT116 cells to IC50 for antiproliferative activity in human MDA-MB-231 cells; assay type: functional
[8] = Potency index, ratio of IC50 for antiproliferative activity in human MCF7 cells to IC50 for antiproliferative activity in human MDA-MB-231 cells; assay type: functional
MDA-MB-231 [9] = assay: Induction of apoptosis in human MDA-MB-231 cells assessed as increase in caspase3/7 activity at antiproliferative IC50 level incubated for 48 hrs by Caspase-Glo 3/7 Assay; assay type: functional
HCT-116 [10] = assay: Antiproliferative activity in p53 (+/+) human HCT116 cells incubated for 72 hrs by MTS assay; assay type: functional, cell-based; conditions: HCT-116, 72 h; in short: as §2
MDA-MB-231 [11] = assay: Induction of cell cycle arrest in human MDA-MB-231 cells at antiproliferative IC50 level by propidium iodide staining based flow cytometry; assay type: functional
[12] = Selectivity index, ratio of IC50 for antiproliferative activity in HEK293T cells to IC50 for antiproliferative activity in human p53 (+/+) human HCT116 cells; assay type: toxicity, cell-based; conditions: HEK293T cells versus p53 (+/+) HCT116 cells, read-out: Ratio IC50
[13] = Selectivity index, ratio of IC50 for antiproliferative activity in HEK293T cells to IC50 for antiproliferative activity in human MDA-MB-231 cells; assay type: toxicity, cell-based; conditions: HEK293T cells versus MDA-MB-231 cells, read-out: Ratio IC50; in short: as §3
[14] = Potency index, ratio of IC50 for antiproliferative activity in human p53 (-/-) human HCT116 cells to IC50 for antiproliferative activity in human MDA-MB-231 cells; assay type: functional
HCT-116 [15] = assay: Reduction in MDM2 protein expression in p53 (+/+) human HCT116 cells at antiproliferative IC50 level incubated for 72 hrs by Western blot; assay type: functional, cell-based
In short: (§4)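 Lysed in NP-40 buffer, protein measured by Bradford, separated by 8%/14% SDS-PAGE, blotted to nitrocellulose. Probed overnight at 4 °C with anti-p53 (Pab-240) and anti-MDM2 (SMP-14), then HRP secondary with chemiluminescence. Ponceau S loading control, densitometry; two experiments.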

CCD-18Co [16] = assay: Cytotoxicity in human CCD-18Co cells assessed as reduction in cell viability at antiproliferative IC80 (for p53 (+/+) human HCT116 cells) incubated for 72 hrs by MTS assay; assay type: cell-based
In short: (§5)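 CCD-18Co colon fibroblasts grown in DMEM with 10% FBS, penicillin/streptomycin, Glutamax, NEAA. […] Viability by MTS, absorbance at 490 nm. Triplicate wells, at least 2 independent experiments; mean ± SEM.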

CCD-18Co [17] = assay: Cytotoxicity in human CCD-18Co cells assessed as reduction in cell viability at antiproliferative IC50 (for p53 (+/+) human HCT116 cells) incubated for 72 hrs by MTS assay; assay type: cell-based; in short: as §5
[18] = target: Tumour suppressor p53/oncoprotein Mdm2 (Homo sapiens) (UniProt P04637+Q00987); assay: Inhibition of p53/MDM2 interaction (unknown origin) transfected in p53 (-/-) human HCT116 cells at 10 uM incubated for 4 hrs by Venus-based bimolecular fluorescence complementation assay
Tumour suppressor p53/oncoprotein Mdm2 (Homo sapiens), sequence (P04637 whole entry, looked up): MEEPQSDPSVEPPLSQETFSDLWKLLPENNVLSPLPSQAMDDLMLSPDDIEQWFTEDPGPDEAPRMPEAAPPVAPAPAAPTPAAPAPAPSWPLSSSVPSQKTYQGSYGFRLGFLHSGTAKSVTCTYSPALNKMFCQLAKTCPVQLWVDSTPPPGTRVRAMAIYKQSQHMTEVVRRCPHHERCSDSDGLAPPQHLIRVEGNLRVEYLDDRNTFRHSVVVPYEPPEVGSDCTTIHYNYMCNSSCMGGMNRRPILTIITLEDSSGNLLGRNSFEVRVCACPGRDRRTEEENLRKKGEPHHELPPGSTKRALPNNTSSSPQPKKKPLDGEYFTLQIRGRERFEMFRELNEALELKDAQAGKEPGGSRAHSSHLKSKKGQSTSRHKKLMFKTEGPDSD
Tumour suppressor p53/oncoprotein Mdm2 (Homo sapiens), sequence (Q00987 whole entry, looked up): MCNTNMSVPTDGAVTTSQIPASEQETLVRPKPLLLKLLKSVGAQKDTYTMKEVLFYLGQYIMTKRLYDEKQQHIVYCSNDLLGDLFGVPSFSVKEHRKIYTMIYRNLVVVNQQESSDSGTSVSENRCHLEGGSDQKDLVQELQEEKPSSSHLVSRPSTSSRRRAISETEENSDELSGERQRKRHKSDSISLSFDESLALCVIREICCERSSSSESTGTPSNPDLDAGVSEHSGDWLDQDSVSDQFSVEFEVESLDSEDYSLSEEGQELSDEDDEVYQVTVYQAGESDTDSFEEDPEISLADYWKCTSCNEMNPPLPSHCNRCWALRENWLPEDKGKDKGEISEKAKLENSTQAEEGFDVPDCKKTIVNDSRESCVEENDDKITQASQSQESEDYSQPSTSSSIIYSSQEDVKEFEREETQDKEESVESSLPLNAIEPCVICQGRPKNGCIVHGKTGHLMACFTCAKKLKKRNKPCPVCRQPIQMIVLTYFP
In short: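 HCT116 p53(−/−) co-transfected with V1-p53/MDM2-V2 BiFC plasmids using Lipofectamine 2000. Medium replaced 4–6 h after transfection, then compound (final 5 and 10 µM), nutlin-3a, or matched DMSO added; transfection period 24 h. Venus fluorescence read by flow cytometry and normalized to DMSO (100%). Three experiments.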

HCT-116 [19] = assay: Induction of cell cycle arrest in p53 (+/+) human HCT116 cells assessed as accumulation at G0/G1 phase at antiproliferative IC50 level incubated for 24 hrs by propidium iodide staining based flow cytometry (reference value: 31.87%); assay type: functional
[20] = Potency index, ratio of IC50 for antiproliferative activity in human p53 (-/-) human HCT116 cells to IC50 for antiproliferative activity in human p53 (+/+) human HCT116; assay type: functional
HCT-116 [21] = assay: Induction of cell cycle arrest in p53 (+/+) human HCT116 cells assessed as accumulation at S phase at antiproliferative IC50 level incubated for 24 hrs by propidium iodide staining based flow cytometry (reference value: 38.3%); assay type: functional
HCT-116 [22] = assay: Induction of cell cycle arrest in p53 (+/+) human HCT116 cells assessed as accumulation at G0/G1 phase at antiproliferative IC50 level incubated for 48 hrs by propidium iodide staining based flow cytometry (reference value: 50.48%); assay type: functional
HCT-116 [23] = assay: Induction of apoptosis in p53 (+/+) human HCT116 cells at 2 times antiproliferative IC50 level incubated for 72 hrs by Annexin-V and 7-AAD staining based flow cytometry; assay type: functional, cell-based
In short: (§6)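 Cells detached with Accutase and stained with Annexin V/7-AAD (Guava Nexin), 20 min at room temperature in the dark. Flow cytometry, ≥5000 events per sample; three independent experiments.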

HCT-116 [24] = assay: Increase in p53 protein expression in p53 (+/+) human HCT116 cells at antiproliferative IC50 level incubated for 72 hrs by Western blot; assay type: functional, cell-based; in short: as §4
HCT-116 [25] = assay: Induction of apoptosis in p53 (+/+) human HCT116 cells assessed as increase in early apoptotic cells level at antiproliferative IC50 level incubated for 72 hrs by Annexin-V and 7-AAD staining based flow cytometry; assay type: functional; in short: as §6
HCT-116 [26] = assay: Induction of cell cycle arrest in p53 (+/+) human HCT116 cells assessed as accumulation at S phase at antiproliferative IC50 level incubated for 48 hrs by propidium iodide staining based flow cytometry (reference value: 22.67%); assay type: functional
HCT-116 [27] = assay: Induction of cell cycle arrest in p53 (+/+) human HCT116 cells assessed as accumulation at G2/M phase at antiproliferative IC50 level incubated for 48 hrs by propidium iodide staining based flow cytometry (reference value: 26.85%); assay type: functional
HCT-116 [28] = assay: Induction of cell cycle arrest in p53 (+/+) human HCT116 cells assessed as accumulation at G2/M phase at antiproliferative IC50 level incubated for 24 hrs by propidium iodide staining based flow cytometry (reference value: 25.85%); assay type: functional

Compound | IC50 (MCF7) | IC50 (MDA-MB-231 [3]) | IC50 (HCT-116 [4]) | IC50 (HCT-116 [10]) | IC50 (HEK-293T) | selectivity ratio [1] | selectivity ratio [5] | selectivity ratio [6] | Ratio IC50 [7] | Ratio IC50 [8] | selectivity ratio [12] | selectivity ratio [13] | Ratio IC50 [14] | Activity (CCD-18Co [16]) | Activity (CCD-18Co [17]) | Activity (HCT-116 [19]) | Activity (HCT-116 [21]) | Activity (HCT-116 [22]) | Activity (HCT-116 [23]) | fold change (FC) (HCT-116 [25]) | other results
O=C1Nc2ccc(Br)cc2C12N(c1ccccc1)N=C(c1ccccc1)N2c1ccccc1 (stereo unspecified) | 23 µM | 6.7 µM | 22.5 µM | 22.2 µM | 56.3 µM | 2.4 to 2.5 | 2.5 | ≥ 2.5 | >=2.4 | >=2.4 | 2.5 | ≥ 2.4 | >=2.4 | – | – | – | – | – | – | – | fold change (FC) (MDA-MB-231 [9]): 2.5; Activity (MDA-MB-231 [11]): inactive
O=C1Nc2ccc(Br)cc2C12N(c1ccccc1)N=C(c1ccccc1)N2c1cccc(Cl)c1 (stereo unspecified) | 21.4 µM | 3.5 µM | 17.8 µM | 15.7 µM | 21.6 µM | < 2 | < 2 | – | >=2.4 | >=2.4 | < 2 | ≥ 2.4 | >=2.4 | – | – | – | – | – | – | – | –
O=C1Nc2ccc(Cl)cc2C12N(c1ccccc1)N=C(c1ccccc1)N2c1cccc(Cl)c1 (stereo unspecified) | 9.8 µM | 8.9 µM | 17.9 µM | 16.3 µM | > 100 µM | 2.5 to 10.2 | 2.5 to 5.6 | ≥ 2.5 | – | – | 2.5 to 5.6 | – | – | 40% | Non-Toxic | 50.11% | 36.42% | 58% | Dose-dependent effect | 3.1 | Activity (HCT-116 [27]): 13.65%; Activity (HCT-116 [28]): 13.87%; Activity (HCT-116 [26]): 31.34%

These reach a lower IC50 (MCF7). Values come first.

IC50 (MCF7) | IC50 (MDA-MB-231 [3]) | IC50 (HCT-116 [4]) | IC50 (HCT-116 [10]) | Compound | IC50 (HEK-293T) | selectivity ratio [1] | selectivity ratio [5] | selectivity ratio [6] | Ratio IC50 [7] | Ratio IC50 [8] | selectivity ratio [12] | selectivity ratio [13] | Ratio IC50 [14] | Activity (CCD-18Co [16]) | Activity (CCD-18Co [17]) | Activity (HCT-116 [19]) | Activity (HCT-116 [21]) | Activity (HCT-116 [22]) | Activity (HCT-116 [23]) | fold change (FC) (HCT-116 [25]) | other results
7.3 µM | > 100 µM | – | – | O=C1Nc2ccc(Br)cc2[C@]12[C@@H](c1ccccc1)C(c1ccccc1)=NN2c1ccccc1 | > 100 µM | > 13.7 | – | – | – | – | – | – | – | – | – | – | – | – | – | – | Ratio IC50 [2]: > 13.7
9.5 µM | 7.6 µM | 17.7 µM | 13.9 µM | O=C1Nc2ccc(Br)cc2C12N(c1ccccc1Cl)N=C(c1cccc(Cl)c1)N2c1cccc(Cl)c1 (stereo unspecified) | 21.4 µM | 2.3 | < 2 | – | – | – | 1.5 | – | – | 40% | Non-Toxic | 34.54% | 42.61% | 65.49% | Dose-dependent effect | 2.8 | Activity (HCT-116 [15]): Active; inhibition [18]: Active; Ratio IC50 [20]: 1.3; Activity (HCT-116 [24]): Active; Activity (HCT-116 [26]): 33.41%
